Source: ChEMBL document CHEMBL4706575, “Nonpeptidic quinazolinone derivatives as dual nucleotide-binding oligomerization domain-like receptor 1/2 antagonists for adjuvant cancer chemotherapy” (Eur J Med Chem, 2020)
Calls of active or inactive are those of the source.

Key:
[1] = molecular target: T1, Nucleotide-binding oligomerization domain-containing protein 1 (Homo sapiens) (UniProt Q9Y239); assay: Antagonist activity at NOD1 in human THP-1 cells assessed as inhibition of C12-iE-DAP-induced IkappaBalpha degradation at 1 to 10 uM preincubated for 1 hr followed by C12-iE-DAP addition and measured after 30 mins by Western blot analysis; type: cell-based; conditions: filed as antagonist, dose 1-10 µM, time 1.5 hrs
T1 sequence (whole entry): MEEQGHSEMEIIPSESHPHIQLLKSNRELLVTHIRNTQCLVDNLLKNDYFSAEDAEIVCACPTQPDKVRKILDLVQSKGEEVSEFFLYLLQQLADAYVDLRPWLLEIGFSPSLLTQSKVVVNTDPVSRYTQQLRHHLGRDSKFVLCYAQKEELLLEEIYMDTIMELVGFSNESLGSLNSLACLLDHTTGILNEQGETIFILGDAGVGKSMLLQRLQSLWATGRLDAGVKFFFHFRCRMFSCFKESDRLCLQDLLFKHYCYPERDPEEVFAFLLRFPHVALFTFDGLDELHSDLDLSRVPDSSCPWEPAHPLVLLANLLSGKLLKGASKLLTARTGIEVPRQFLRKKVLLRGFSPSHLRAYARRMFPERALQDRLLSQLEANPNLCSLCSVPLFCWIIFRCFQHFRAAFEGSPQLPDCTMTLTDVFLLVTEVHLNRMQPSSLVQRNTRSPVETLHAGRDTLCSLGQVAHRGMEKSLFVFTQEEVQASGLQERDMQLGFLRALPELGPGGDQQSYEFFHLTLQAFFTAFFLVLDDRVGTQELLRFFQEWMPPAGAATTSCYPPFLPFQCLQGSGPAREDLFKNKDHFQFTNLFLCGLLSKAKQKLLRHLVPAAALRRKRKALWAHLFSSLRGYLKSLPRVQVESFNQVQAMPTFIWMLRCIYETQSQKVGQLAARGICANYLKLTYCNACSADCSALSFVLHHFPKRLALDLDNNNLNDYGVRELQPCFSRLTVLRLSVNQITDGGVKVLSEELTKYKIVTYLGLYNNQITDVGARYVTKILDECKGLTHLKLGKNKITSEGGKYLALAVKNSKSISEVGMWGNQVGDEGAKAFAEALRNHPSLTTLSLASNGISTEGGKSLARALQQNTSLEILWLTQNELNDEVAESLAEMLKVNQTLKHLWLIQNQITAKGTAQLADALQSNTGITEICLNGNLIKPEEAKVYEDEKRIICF
Outline: (§1)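 Serum-starved THP-1 cells pretreated with compound (1.0 or 10 µM) or without for 1 h. Then C12-iE-DAP 500 ng/mL (NOD1) or MDP (NOD2) for 30 min. Lysed in cold whole-cell buffer. Western blot for IκBα and for total and phospho RIP2, IKKα/β, p65, JNK, p38 and ERK1/2. β-actin as loading control.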

[2] = Toxicity in mouse B16-F10 cells implanted C57BL/6 mouse assessed as change in body weight at 50 mg/kg, iv administered every other day for 15 days; type: organism-based; conditions: in vivo, 360 h, time 15 day
[3] = molecular target: T1, Nucleotide-binding oligomerization domain-containing protein 1 (Homo sapiens); assay: Antagonist activity at NOD1 in human THP-1 cells assessed as inhibition of C12-iE-DAP-induced TNFalpha mRNA expression preincubated for 1 hr followed by C12-iE-DAP addition and measured after 90 mins by qRT-PCR analysis; type: cell-based; conditions: filed as antagonist, dose 1-10 µM, time 150.0 min
Outline: (§2)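 THP-1 cells in RPMI-1640 with 10% FBS, treated with compound (1.0 or 10 µM) or vehicle for 1 h. Then stimulated 90 min with C12-iE-DAP 500 ng/mL (NOD1) or MDP (NOD2). IL-6, TNF-α and IL-8 mRNA measured by qRT-PCR. Mean ± SD, n = 6, two-tailed t-test.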

[4] = molecular target: T2, Nucleotide-binding oligomerization domain-containing protein 2 (Homo sapiens, UniProt Q9HC29); assay: Antagonist activity at NOD2 in human THP-1 cells assessed as inhibition of MDP-induced TNFalpha mRNA expression preincubated for 1 hr followed by MDP addition and measured after 90 mins by qRT-PCR analysis; type: cell-based; conditions: filed as antagonist, dose 1-10 µM, time 150.0 min; outline: as §2
[5] = molecular target: T2, Nucleotide-binding oligomerization domain-containing protein 2; assay: Antagonist activity at NOD2 in human THP-1 cells assessed as inhibition of MDP-induced increase in JNK phosphorylation preincubated for 1 hr followed by MDP addition and measured after 30 mins by Western blot analysis; type: cell-based; conditions: filed as antagonist, dose 1-10 µM, time 1.5 hrs; outline: as §1
[6] = molecular target: T1, Nucleotide-binding oligomerization domain-containing protein 1 (Homo sapiens); assay: Antagonist activity at NOD1 in HEK-Blue hNOD1 cells assessed as inhibition of C12-iE-DAP-induced NFkappaB activation-mediated SEAP release at 5 uM preincubated for 3 hrs followed by C12-iE-DAP addition and measured after 20 hrs by spectrophotometric method relative to control; type: cell-based; conditions: filed as antagonist, time 23.0 hrs
[7] = molecular target: T1, Nucleotide-binding oligomerization domain-containing protein 1 (Homo sapiens); assay: Antagonist activity at NOD1 in human THP-1 cells assessed as inhibition of C12-iE-DAP-induced increase in p38 phosphorylation at 1 to 10 uM preincubated for 1 hr followed by C12-iE-DAP addition and measured after 30 mins by Western blot analysis; type: cell-based; conditions: filed as antagonist, dose 1-10 µM, time 1.5 hrs; outline: as §1
[8] = molecular target: T2, Nucleotide-binding oligomerization domain-containing protein 2; assay: Antagonist activity at NOD2 in human THP-1 cells assessed as inhibition of MDP-induced increase in p65 phosphorylation preincubated for 1 hr followed by MDP addition and measured after 30 mins by Western blot analysis; type: cell-based; conditions: filed as antagonist, dose 1-10 µM, time 1.5 hrs; outline: as §1
[9] = molecular target: T1, Nucleotide-binding oligomerization domain-containing protein 1 (Homo sapiens); assay: Antagonist activity at NOD1 in human THP-1 cells assessed as inhibition of C12-iE-DAP-induced IL8 mRNA expression preincubated for 1 hr followed by C12-iE-DAP addition and measured after 90 mins by qRT-PCR analysis; type: cell-based; conditions: filed as antagonist, dose 1-10 µM, time 150.0 min; outline: as §2
[10] = molecular target: T2, Nucleotide-binding oligomerization domain-containing protein 2; assay: Antagonist activity at NOD2 in human THP-1 cells assessed as inhibition of MDP-induced increase in IKKalpha/beta phosphorylation preincubated for 1 hr followed by MDP addition and measured after 30 mins by Western blot analysis; type: cell-based; conditions: filed as antagonist, dose 1-10 µM, time 1.5 hrs; outline: as §1
[11] = molecular target: T2, Nucleotide-binding oligomerization domain-containing protein 2; assay: Antagonist activity at NOD2 in human THP-1 cells assessed as inhibition of MDP-induced IkappaBalpha degradation preincubated for 1 hr followed by MDP addition and measured after 30 mins by Western blot analysis; type: cell-based; conditions: filed as antagonist, dose 1-10 µM, time 1.5 hrs; outline: as §1
[12] = molecular target: T2, Nucleotide-binding oligomerization domain-containing protein 2; assay: Antagonist activity at NOD2 in human THP-1 cells assessed as inhibition of MDP-induced increase in p38 phosphorylation preincubated for 1 hr followed by MDP addition and measured after 30 mins by Western blot analysis; type: cell-based; conditions: filed as antagonist, dose 1-10 µM, time 1.5 hrs; outline: as §1

T2 sequence (Q9HC29 whole entry, the tested form may be a part): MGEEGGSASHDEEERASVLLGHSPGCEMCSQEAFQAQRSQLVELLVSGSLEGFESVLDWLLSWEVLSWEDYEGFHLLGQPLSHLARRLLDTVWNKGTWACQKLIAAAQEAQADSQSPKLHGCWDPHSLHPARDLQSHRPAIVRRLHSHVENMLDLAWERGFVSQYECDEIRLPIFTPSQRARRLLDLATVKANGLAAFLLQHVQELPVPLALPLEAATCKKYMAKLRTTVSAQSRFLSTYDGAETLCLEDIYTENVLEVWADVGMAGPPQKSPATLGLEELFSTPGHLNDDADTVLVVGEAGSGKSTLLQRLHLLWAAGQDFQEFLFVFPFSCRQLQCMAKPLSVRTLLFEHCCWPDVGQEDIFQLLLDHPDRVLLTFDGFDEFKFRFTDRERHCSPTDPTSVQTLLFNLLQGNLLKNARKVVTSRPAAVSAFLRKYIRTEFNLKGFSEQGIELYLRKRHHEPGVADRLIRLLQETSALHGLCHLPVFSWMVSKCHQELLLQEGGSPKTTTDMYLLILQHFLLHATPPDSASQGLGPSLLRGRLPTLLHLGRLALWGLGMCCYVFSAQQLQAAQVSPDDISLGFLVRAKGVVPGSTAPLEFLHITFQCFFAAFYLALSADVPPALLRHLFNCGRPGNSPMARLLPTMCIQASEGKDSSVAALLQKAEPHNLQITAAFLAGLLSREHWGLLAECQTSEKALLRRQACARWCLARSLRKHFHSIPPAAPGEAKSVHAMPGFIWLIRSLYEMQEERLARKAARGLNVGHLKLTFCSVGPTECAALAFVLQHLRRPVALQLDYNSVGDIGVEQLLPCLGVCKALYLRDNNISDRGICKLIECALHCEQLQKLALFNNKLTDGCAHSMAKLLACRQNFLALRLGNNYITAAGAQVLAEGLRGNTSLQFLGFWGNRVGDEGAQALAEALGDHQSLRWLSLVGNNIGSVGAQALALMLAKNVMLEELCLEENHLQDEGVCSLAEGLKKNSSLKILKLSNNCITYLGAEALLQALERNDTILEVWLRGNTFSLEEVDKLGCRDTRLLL

O=C(NCCCOc1ccc(C(F)(F)F)cc1)c1cc2ncn(CC(=O)N3CCCC(F)(F)C3)c(=O)c2cc1-c1cccc(Cl)c1
91.4%: inhibition [6]
Non-Toxic: Activity [2]
active: inhibition [1] | inhibition [3] Dose-dependent effect | inhibition [4] Dose-dependent effect | inhibition [5] Dose-dependent effect | inhibition [7] | inhibition [8] Dose-dependent effect | inhibition [9] Dose-dependent effect | inhibition [10] Dose-dependent effect | inhibition [11] Dose-dependent effect | inhibition [12] Dose-dependent effect
